This is an account of results in ChEMBL document CHEMBL1641418, “Discovery of isoindoline and tetrahydroisoquinoline derivatives as potent, selective PPARδ agonists” (Bioorg Med Chem Lett, 2011).

One may read the EC50 as the midpoint of the concentration-response curve. Higher therefore signals a less potent agent. For orientation: logD means lipophilicity at a set pH, counting ionised and neutral species. The low end stands for lower lipophilicity, the high end for higher lipophilicity.

Data set [1] deals with T1, Peroxisome proliferator-activated receptor gamma (Homo sapiens, UniProt P37231).
T1 sequence (P37231 whole entry): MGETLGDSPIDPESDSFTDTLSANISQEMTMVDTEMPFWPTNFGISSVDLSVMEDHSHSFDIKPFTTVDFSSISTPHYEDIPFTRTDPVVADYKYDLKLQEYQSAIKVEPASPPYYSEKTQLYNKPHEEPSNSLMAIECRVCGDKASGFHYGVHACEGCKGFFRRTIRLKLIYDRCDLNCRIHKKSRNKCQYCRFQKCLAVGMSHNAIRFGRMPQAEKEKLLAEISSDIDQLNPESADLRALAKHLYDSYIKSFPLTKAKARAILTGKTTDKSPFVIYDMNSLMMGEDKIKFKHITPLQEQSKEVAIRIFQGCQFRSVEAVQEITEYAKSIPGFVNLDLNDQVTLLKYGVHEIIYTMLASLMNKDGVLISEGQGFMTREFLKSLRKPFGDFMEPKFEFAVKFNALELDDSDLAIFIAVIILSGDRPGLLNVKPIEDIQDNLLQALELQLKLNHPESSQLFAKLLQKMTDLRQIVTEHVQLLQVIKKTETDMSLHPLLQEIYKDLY
Kind of data set: Agonist activity at Gal4-fused human PPARgamma […] binding domain expressed in HEK293 cells by luciferase reporter gene assay. Type of data set: cell-based. On the technique in general: In a reporter assay the amount or activity of a reporter protein is the signal.

Data set [2] deals with T2, Peroxisome proliferator-activated receptor delta (Homo sapiens, UniProt Q03181).
T2 sequence (Q03181 whole entry): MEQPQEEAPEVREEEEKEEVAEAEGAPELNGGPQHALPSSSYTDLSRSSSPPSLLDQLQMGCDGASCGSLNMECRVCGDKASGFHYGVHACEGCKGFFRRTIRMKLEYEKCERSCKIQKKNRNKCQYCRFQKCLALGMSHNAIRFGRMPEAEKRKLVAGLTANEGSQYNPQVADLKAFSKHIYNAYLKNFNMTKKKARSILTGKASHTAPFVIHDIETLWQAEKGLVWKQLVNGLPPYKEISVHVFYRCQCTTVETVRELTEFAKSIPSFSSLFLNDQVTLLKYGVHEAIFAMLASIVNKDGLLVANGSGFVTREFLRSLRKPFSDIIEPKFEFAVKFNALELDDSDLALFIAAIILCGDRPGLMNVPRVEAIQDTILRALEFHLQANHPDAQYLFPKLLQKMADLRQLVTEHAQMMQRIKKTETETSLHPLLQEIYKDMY
In words: Induction of PPARdelta-mediated PDK4 mRNA upregulation in human myoblast after 24 hrs. In a few lines:
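Myoblasts isolated from human vastus lateralis skeletal muscle by enzymatic digestion, then differentiated into myotubes for 7 days in 2% horse serum. Myotubes were exposed to compound for 24 h, and fold induction of PDK4 mRNA was measured. EC50 was taken from the dose–response curve, with GW501516 run as the reference agonist.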

For data set [3], the target named is T3, Peroxisome proliferator-activated receptor alpha (Homo sapiens, UniProt Q07869).
T3 sequence (Q07869 whole entry): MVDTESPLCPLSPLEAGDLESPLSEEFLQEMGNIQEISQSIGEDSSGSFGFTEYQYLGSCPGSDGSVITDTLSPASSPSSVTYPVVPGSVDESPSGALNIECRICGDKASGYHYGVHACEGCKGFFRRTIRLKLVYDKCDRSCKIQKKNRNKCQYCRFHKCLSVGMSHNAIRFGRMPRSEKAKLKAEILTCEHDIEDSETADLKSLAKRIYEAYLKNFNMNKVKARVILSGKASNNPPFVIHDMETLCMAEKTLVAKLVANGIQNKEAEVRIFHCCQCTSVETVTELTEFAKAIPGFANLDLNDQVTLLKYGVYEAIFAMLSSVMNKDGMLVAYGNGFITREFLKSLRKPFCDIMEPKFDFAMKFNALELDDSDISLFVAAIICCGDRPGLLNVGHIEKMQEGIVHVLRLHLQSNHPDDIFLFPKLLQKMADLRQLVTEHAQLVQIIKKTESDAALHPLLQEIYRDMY
Kind of data set: Agonist activity at Gal4-fused human PPARalpha […] binding domain expressed in HEK293 cells by luciferase reporter gene assay. In kind it is cell-based.

Data set [4] is described as follows: Lipophilicity, log D of the compound. Type of data set: physicochemical. To be noted: octanol/water.
Data set [5] has as its target T2, Peroxisome proliferator-activated receptor delta. Kind of data set: Agonist activity at Gal4-fused human PPARdelta […] binding domain expressed in HEK293 cells by luciferase reporter gene assay. Type of data set: cell-based.

`Cc1cc(CN2CCc3ccccc3C2C(=O)Nc2ccc(Cl)cc2Cl)ccc1OCC(=O)O` (racemic): the EC50 was determined as 2700 nM in data set [1], 70 nM in data set [2], 6300 nM in data set [3] and 10 nM in data set [5]. Moreover, the logD in data set [4] was found to be 2.6.

For the molecule `Cc1cc(CN2Cc3ccccc3C2C(=O)Nc2ccc(Cl)cc2)ccc1OCC(=O)O` (stereo not given), in data set [5], the EC50 came to 2500 nM.

The molecule `Cc1cc(CN2Cc3ccccc3C2C(=O)Nc2ccccc2)ccc1OCC(=O)O` (stereo not given) yielded an EC50 in data set [5] above 60000 nM.

For `Cc1cc(CN2Cc3ccccc3C[C@H]2C(=O)Nc2ccc(Cl)cc2Cl)ccc1OCC(=O)O`, the EC50 in data set [1] was above 20000 nM; in data set [2], 15 nM; in data set [3], 2500 nM; in data set [5], 5 nM. For the same molecule, the logD in data set [4] worked out at 2.4.

`Cc1cc(CN2Cc3ncccc3CC2C(=O)Nc2ccc(Cl)cc2Cl)ccc1OCC(=O)O` (racemic) returned an EC50 in data set [5] of 500 nM.

As to `Cc1cc(CN2CCC(C(=O)Nc3ccc(Cl)cc3Cl)C2)ccc1OCC(=O)O` (stereo not given), in data set [5], the response was half-maximal at 1000 nM (EC50).

On to `Cc1cc(CN2CCCC2C(=O)Nc2ccc(Cl)cc2Cl)ccc1OCC(=O)O` (stereo not given), for which, in data set [5], the response was half-maximal at 1600 nM (EC50).

Turning to `Cc1cc(CN2Cc3ccccc3C2C(=O)O)ccc1OCC(=O)O` (stereo not given), in data set [5], the concentration giving a half-maximal response (EC50) is above 20000 nM.

In the case of `Cc1cc(CN2Cc3ccccc3C2C(=O)Nc2ccc(Cl)cc2Cl)ccc1OCC(=O)O` (racemic), the EC50 is above 30000 nM in data set [1], above 30000 nM in data set [3] and 25 nM in data set [5]. Further, the logD in data set [4] is 2.6.

For the molecule `Cc1cc(CN2Cc3cccnc3CC2C(=O)Nc2ccc(Cl)cc2Cl)ccc1OCC(=O)O` (racemic), in data set [5], it took 2000 nM to reach a half-maximal effect (EC50).

With `Cc1cc(CN2Cc3ccccc3C[C@@H]2C(=O)Nc2ccc(Cl)cc2Cl)ccc1OCC(=O)O`, the EC50 in data set [1] was found to be 800 nM; in data set [3], 1250 nM; in data set [5], 0.5 nM.

`Cc1cc(CN2Cc3ccccc3C2C(=O)Nc2cc(Cl)ccc2Cl)ccc1OCC(=O)O` (stereo not given) came in with an EC50 in data set [5] of 320 nM.
